Test [1] concerns Mycobacterium tuberculosis variant bovis BCG. The experiment in a line: Inhibition of fatty acid synthase 1 in Mycobacterium bovis BCG assessed as incorporation of [1-14C]acetate in C16 biosynthesis at 1500 ug/ml at pH 6.0. The method, boiled down:
(§1)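 M. bovis BCG was exposed to drug in medium at pH 6 or 6.8, then labelled with [1-14C]acetate. Extracted fatty acids were analysed by HPLC for 14C-labelled C16.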

The test system is the same in test [2]. The experiment in a line: Inhibition of fatty acid synthase 1 in Mycobacterium bovis BCG assessed as incorporation of [1-14C]acetate in C16 biosynthesis at 1500 ug/ml at pH 6.8. An outline of the steps: as §1

As a reminder, the inhibition is the drop in the measured response relative to a control, in per cent. On to `O=C(O)c1cnccn1` [PYRAZINOIC ACID], for which the inhibition in test [1] turned out to be 97%; in test [2], 30%.

The record behind these values is ChEMBL document CHEMBL1142174, “Pyrazinoic acid and its n-propyl ester inhibit fatty acid synthase type I in replicating tubercle bacilli” (2007).
